ChEMBL document CHEMBL1157203, “Synthesis and cytotoxic activity of gamma-aryl substituted alpha-alkylidene-gamma-lactones and alpha-alkylidene-gamma-lactams” (Bioorg Med Chem, 2008)
Values joined by “and” are separate entries in the source; they are usually repeats but may differ in a detail not shown here. Equal values may be shown once.

What was measured:
Format in all cases: functional, cell-based
[1] = system: NALM-6; test: Cytotoxicity against human NALM6 cells after 48 hrs by MTT assay
Summary of the method: (§1)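 HL-60 (promyelocytic) and NALM-6 (lymphoblastic) cells grown in RPMI 1640 with 10% heat-inactivated FBS, streptomycin and penicillin, 37 °C, 5% CO2. Exponentially growing cells seeded at 8×10^3/well. Compounds prepared fresh from DMSO stocks and tested at 10^-7 to 10^-3 M for 46 h, then MTT 2 h. Formazan dissolved in 20% SDS/50% DMF pH 4.7, absorbance 562 and 630 nm. IC50 taken from concentration-response curves, means of at least 6 repeats ± SD.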

[2] = system: HL-60; test: Cytotoxicity against human HL60 cells after 48 hrs by MTT assay; summary of the method: as §1
[3] = system: L1210; test: Cytotoxicity against mouse L1210 cells after 48 hrs by tetrazolium dye method

Structure (SMILES) | IC50 ([1]; Homo sapiens, NALM-6, 48 h) | IC50 ([2]; Homo sapiens, HL-60, 48 h) | IC50 ([3]; Mus musculus, L1210, 48 h) | IC50 ([2]; hl-60) | IC50 ([3]; l1210) | IC50 ([1]; nalm-6)
C=C1CC(c2ccccc2)N(C)C1=O (configuration not stated) | 553 µM | 989 µM | > 50 µM |  |  | 
C=C1C(=O)OC(c2ccc(Br)cc2)C1C (configuration not stated) |  |  |  | 41.8 µM and 5.05 µM | 7.5 µM and 1.55 µM | 
C=C1C(=O)OC(c2ccc(OC)cc2)C1C (configuration not stated) |  |  |  | 37.9 µM and 5.69 µM | 14.2 µM and 3.65 µM | 38.6 µM and 5.23 µM
C=C1CC(c2ccc(Br)cc2)N(C)C1=O (configuration not stated) | 141 µM | 220 µM | > 50 µM |  |  | 
C=C1CC(c2ccc(Br)cc2)OC1=O (configuration not stated) | 85.3 µM | 20.3 µM | 1.3 µM |  |  | 
CC(C)/C=C1\CC(c2ccccc2)N(C)C1=O (configuration not stated) | 351 µM | 81.3 µM | > 50 µM |  |  | 
C=C1CC(c2ccc(OC)cc2)N(C)C1=O (configuration not stated) | 523 µM | 611 µM | > 50 µM |  |  | 
C=C1CC(c2cccc3ccccc23)OC1=O (configuration not stated) | 3.86 µM | 4.42 µM | 4.3 µM |  |  | 
CC(C)/C=C1/CC(c2ccccc2)OC1=O (configuration not stated) | 483 µM | 159 µM | > 50 µM |  |  | 
C=C1C(=O)OC(c2ccccc2)C1C (configuration not stated) | 7.91 µM | 8.97 µM |  | 8.97 µM | 4 µM and 28 µM | 7.91 µM
O=C1OC(c2ccccc2)C/C1=C\c1ccccc1 (configuration not stated) | 497 µM | > 1000 µM | > 50 µM |  |  | 
C=C1CC(c2ccccc2)OC1=O (configuration not stated) | 9.13 µM | 36.9 µM | 1.4 µM |  |  | 
